Data on one molecule can be found in ChEMBL document CHEMBL4052623, “Synthesis and antiproteasomal activity of novel O-benzyl salicylamide-based inhibitors built from leucine and phenylalanine” (Eur J Med Chem, 2017).

Active and inactive are the calls of the source. No cut-off for these calls is given here.

Series [1] has as its target T1, Proteasome Macropain subunit MB1 (Homo sapiens) (UniProt P28074).
T1 sequence (whole entry): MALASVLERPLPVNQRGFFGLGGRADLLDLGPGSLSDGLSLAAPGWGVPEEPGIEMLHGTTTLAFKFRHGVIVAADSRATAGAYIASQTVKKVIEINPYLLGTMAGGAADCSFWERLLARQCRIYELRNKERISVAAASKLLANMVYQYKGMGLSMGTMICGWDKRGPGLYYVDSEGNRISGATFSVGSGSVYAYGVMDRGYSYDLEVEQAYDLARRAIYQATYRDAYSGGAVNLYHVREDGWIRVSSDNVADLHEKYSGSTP
Description: Inhibition of chymotrypsin like activity of 26S proteasome beta 5 subunit in human U266 cells assessed as residual activity using N-Suc-LLVY-AMC as substrate at 10 uM preincubated for 1 hr followed by substrate addition and measured after 4 hrs by fluorescence assay relative to control. It is filed as cell-based.

Another series concerns K562. As to the kind of experiment: Antiproliferative activity against human K562 cells after 72 hrs by calcein AM staining based fluorescence assay. Conditions: K562, 72 h. Format: functional. In outline:
(§1)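 Cells treated with three-fold compound dilutions in triplicate for 72 h. Calcein AM added afterwards and live-cell fluorescence read at 485/538 nm (ex/em). GI50, the concentration lethal to 50% of tumour cells, calculated from dose-response curves.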

For a further series, the system named is CCRF-CEM. Description: Antiproliferative activity against human CEM cells after 72 hrs by calcein AM staining based fluorescence assay. It is filed as functional. In outline:
as §1

Series [2] relates to U-266. As to the kind of experiment: Antiproliferative activity against human U266 cells after 72 hrs by calcein AM staining based fluorescence assay. It is filed as functional. Conditions: U-266, 72 h. The essentials:
as §1

Series [3] has as its target T2, Proteasome Macropain subunit MB1 (Homo sapiens, UniProt P28074).
T2 sequence (P28074 whole entry): T1 sequence (whole entry)
Description: Inhibition of chymotrypsin-like activity of 26S proteasome beta 5 subunit in human U266 cells using Suc-LLVY-aminoluciferin as substrate after 1 hr by Proteosome-Glo luminescence assay. It is filed as cell-based. The essentials:
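U266 multiple myeloma cells plated at 20,000 cells/well and exposed to varying compound concentrations for 1 h at 37 °C, in duplicate. 26S proteasome activity measured immediately as luciferase-coupled hydrolysis of the β5 substrate Suc-LLVY-aminoluciferin (Proteasome-Glo), read by luminescence. Activity normalised to untreated cells; IC50 derived from dose-response curves.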

Series [4] concerns the target Proteasome Macropain subunit (Homo sapiens) (UniProt P49721). Description: Inhibition of trypsin like activity of 26S proteasome beta 2 subunit in human U266 cells assessed as residual activity using […] as substrate at 10 uM preincubated for 1 hr followed by substrate addition and measured after 4 hrs by fluorescence assay relative to control. Format: cell-based.

The species named for series [5] is Homo sapiens. Description: Inhibition of proteasome in human U2OS cells stably expressing GFP fused to short degron assessed as increase in GFP accumulation pre-incubated for 1 hr and measured after 9 hrs by live-cell imaging microscopy. It is filed as cell-based.
The species entered for series [6] is Homo sapiens. Description: Inhibition of proteasome in human U2OS cells stably expressing GFP fused to short degron assessed as increase in GFP accumulation at 200 nM […] by live-cell imaging microscopy. Format: cell-based.
Series [7] concerns U2OS. Description: Cytotoxicity against human U2OS cells at 6.25 uM after 16 hrs by live-cell imaging microscopic analysis. Format: cell-based. The essentials:
(§2)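 U2OS degron-GFP cells plated at 10,000 cells/well and treated with a range of compound concentrations. Proliferation followed by live-cell time-lapse imaging as percent confluence (occupied image area) over time, up to 72 h.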

Series [8] addresses T3, Proteasome component C5 (Homo sapiens) (UniProt P20618).
T3 sequence (whole entry): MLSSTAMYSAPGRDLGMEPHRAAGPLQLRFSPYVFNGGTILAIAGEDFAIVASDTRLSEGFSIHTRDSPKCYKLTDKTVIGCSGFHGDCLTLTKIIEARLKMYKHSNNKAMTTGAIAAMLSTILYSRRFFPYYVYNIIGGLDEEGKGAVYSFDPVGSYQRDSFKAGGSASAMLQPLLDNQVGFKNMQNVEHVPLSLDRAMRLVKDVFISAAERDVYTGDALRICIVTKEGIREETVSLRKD
As to the kind of experiment: Inhibition of caspase like activity of 26S proteasome beta 1 subunit in human U266 cells assessed as residual activity using […] as substrate at 10 uM preincubated for 1 hr followed by substrate addition and measured after 4 hrs by fluorescence assay relative to control. It is filed as cell-based.

The test system of series [9] is U2OS. Description: Antiproliferative activity against human U2OS cells up to 1 uM after 24 hrs by live-cell imaging microscopic analysis. Format: functional, cell-based. In outline:
as §2

The subject of series [10] is U2OS. Description: Antiproliferative activity against human U2OS cells up to 1 uM after 48 hrs by live-cell imaging microscopic analysis. Format: functional, cell-based. The essentials:
as §2

Series [11] relates to U2OS. As to the kind of experiment: Antiproliferative activity against human U2OS cells at 200 nM after 72 hrs by live-cell imaging microscopic analysis. It is filed as functional, cell-based. In outline: as §2
For series [12], the species on record is Homo sapiens. Description: Inhibition of proteasome in human U266 cells assessed as increase in accumulation of polyubiquitinated proteins at 250 nM by Western blot analysis. To be noted: TDE = time-dependent effect. It is filed as cell-based. In outline:
(§3)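 Treated U266 cells harvested in Laemmli sample buffer. Proteins separated by SDS-PAGE and electroblotted to nitrocellulose. Membranes blocked, probed overnight with specific primary antibodies, then detected with peroxidase-conjugated secondary antibodies.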
Background: In western blotting, separated proteins are transferred to a membrane and probed.

The species entered for series [13] is Homo sapiens. Description: Inhibition of proteasome in human U266 cells assessed as increase in p27KIP level up to 24 hrs by Western blot method. Format: cell-based. The essentials:
as §3

Series [14] has as its system U-266. Description: Induction of apoptosis in human U266 cells assessed as increase in caspase-3/7 activity using Ac-DEVD-AMC as substrate at 250 nM by fluorescence assay. It is filed as functional, cell-based. To be noted: TDE = time-dependent effect. In outline:
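Homogenates clarified at 10,000 × g for 30 min at 4 °C and protein-equalised. Lysates incubated with 100 µM Ac-DEVD-AMC in pH 7.3 PIPES/EGTA/MgCl2/DTT buffer. Fluorescence read at 355/460 nm and normalised to untreated control.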

Series [15] has as its system U-266. Description: Induction of apoptosis in human U266 cells assessed as PARP1 cleavage at 250 nM after 16 to 24 hrs by Western blot method. Format: functional, cell-based. In outline:
as §3

Series [16] relates to U-266. Description: Induction of apoptosis in human U266 cells assessed as caspase-7 cleavage at 250 nM after 16 to 24 hrs by Western blot method. It is filed as functional, cell-based. The essentials:
as §3

Series [17] deals with U-266. As to the kind of experiment: Induction of apoptosis in human U266 cells assessed as downregulation of Mcl-1 level at 250 nM after 16 to 24 hrs by Western blot method. It is filed as functional, cell-based. The essentials:
as §3

Series [18] deals with U-266. Description: Effect on beta-actin protein levels in human U266 cells at 250 nM after 2 to 24 hrs by Western blot analysis. It is filed as ADME, cell-based. Conditions: u-266, 0.25 µM. The essentials: as §3
Series [19] concerns U-266. As to the kind of experiment: Effect on alpha-tubulin protein levels in human U266 cells at 250 nM after 2 to 24 hrs by Western blot analysis. To be noted: u-266, 0.25 µM. It is filed as ADME, cell-based. The essentials: as §3

Proteasome Macropain subunit (Homo sapiens), sequence (P49721 whole entry): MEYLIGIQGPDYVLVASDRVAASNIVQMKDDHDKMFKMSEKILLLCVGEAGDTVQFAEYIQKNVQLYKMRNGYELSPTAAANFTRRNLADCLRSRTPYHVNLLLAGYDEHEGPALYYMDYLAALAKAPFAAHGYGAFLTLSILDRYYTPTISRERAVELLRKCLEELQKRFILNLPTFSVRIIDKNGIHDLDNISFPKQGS

As for `CC(C)CC(C=O)NC(=O)[C@H](Cc1ccccc1)NC(=O)[C@H](CC(C)C)NC(=O)c1cc(Cl)ccc1OCc1ccccc1` (stereo partly specified), the Activity is 13.4% in [1]; 81.8% in [4]; “Toxic” with U2OS [7]; 74.6% in series [8]; “Tde” in the series with U-266 [14]; “Non-Toxic” with U-266 [18]. Also, the Activity result in the series on U-266 [19] was “Non-Toxic”. In addition, the GI50 in the series with K562 is 570 nM; with CCRF-CEM it was 280 nM; in the series with U-266 [2], 150 nM. This molecule displayed a half-inhibitory concentration (IC50) in series [3] of 90 nM. In addition, the inhibition result in the series filed under Homo sapiens [5] is “Dose-dependent effect”; in the series listed under Homo sapiens [12], “Tde”; in the series filed under Homo sapiens [13], “Dose-dependent effect”. In the series listed under Homo sapiens [6], the inhibition entry was “Active”. Further, the result with U2OS [9] and in the series on U2OS [11] was inactive. Further, the outcome in the series with U2OS [10], in the series on U-266 [15], in the series with U-266 [16] and in the series with U-266 [17] was Active.

In general, GI50 refers to the concentration that inhibits growth by half. What is called IC50 is the concentration that inhibits the measured activity by half. Read a high IC50 as a need for much substance.
